These entries were drawn from the full list.
Apaf-1 act – activators of human Apaf-1 apoptosome, primary screen, biochemical, DEVD-Rh110 fluorescence, uHTS; actives 0.31% (n = 330,000); activity change, negative = activation, % at 20 µM; Apaf-1 apoptosome caspase-3 activation; active compounds read low; AID 489031, 2010; Apoptotic protease-activating factor 1 (Homo sapiens), O14727;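 active = activity change at or below -40% at 20 µM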
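System: Reconstituted apoptosome of Apaf-1, cytochrome c, caspase-9, procaspase-3 | Reagent: dATP, cytochrome c, and (Z-DEVD)2-Rh110 caspase-3 substrate | Times: 30 min compound preincubation and 50 min reaction, both room temperature | Detection: Caspase-3-released Rh110 fluorescence, 540 nm emission, 480 nm excitation | Measure: Caspase-3 activity via Apaf-1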
Rh110 act interf – Rh110 fluorescence interference by putative Apaf-1 activators, confirmation, artefact control for Apaf-1 activator project, biochemical, 20 µM | 980 tested, under 10 active | quenched caspase reaction, Ex480/Em540 | AID 504616, 2011 | fluorescence interference (activity change), % at 20 µM, hits read low | shares compounds with Apaf-1 act;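 active = mean activity change at or below -40% when tested at 20 µM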
Apaf-1 act conf2 – Apaf-1 activators, single-dose retest, confirmation, biochemical, fluorescence, DEVD-Rh110, 20 µM; shares compounds with Apaf-1 act; reconstituted apoptosome caspase-3 activity; active compounds read low; activity change, negative = activation, % at 20 µM; actives 5% (n = 980); AID 504617, 2011;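 active = mean activity change at or below -40%, meaning activation of 40% or more, at 20 µM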
Numbers without * were called inactive; x = no result given.

SMILES	Apaf-1 act	Rh110 act interf	Apaf-1 act conf2
COc1ccc([N+](=O)[O-])cc1NC1C2CC3CC(C2)CC1C3 (configuration not stated)	-522.4*	9.2	12.1
O=C1CC(N2CCN(C3CCc4ccccc4C3)CC2)C(=O)N1c1ccccc1 (configuration not stated)	-43.1*	13.3	18.0
CCCN1CCN(C(=O)C2CCN(S(=O)(=O)c3c(C)noc3/C=C/c3ccc(C)cc3)CC2)CC1	60.9	x	x
CCc1ccc(N2C(=O)C(Cl)=C(Nc3ccc(C(=O)N4CCCC4)cc3)C2=O)cc1	41.4	x	x
COc1ccc(C(=O)CN2C(=O)c3ccccc3C2=O)cc1	-164.6*	9.8	10.6
Cc1cc(OCc2nn[nH]n2)c2c(C)c(Cc3ccccc3)c(=O)oc2c1	-45.1*	3.0	17.2
CCN1CCc2c(sc(NC(=O)c3ccc(C(=O)c4ccccc4)cc3)c2C(N)=O)C1	43.6	x	x
Oc1c(Br)cc(Br)cc1CNc1cccc2cccnc12	92.1	x	x
Cc1ccc(NC(=O)C(C)N2C(=O)C3C4CC(C(Br)C4Br)C3C2=O)cc1 (configuration not stated)	-419.1*	0.0	4.1
CN(CCO)c1cc(Sc2nc3ccccc3s2)c2nonc2c1[N+](=O)[O-]	51.8	x	x
CCCCn1nnc(NC(=O)Cc2ccc(Cl)cc2)n1	-95.0*	4.0	-3.5
NS(=O)(=O)c1ccc2c(c1)C1C=CCC1C(C1CC=CCC1)N2 (configuration not stated)	46.7	x	x
CC(=O)Nc1ccc(NC(=O)CC2Nc3cccc4cccc(c34)NC2=O)cc1 (configuration not stated)	96.3	x	x
O=C(O)c1cccc(NC2=C(N3CCOCC3)C(=O)c3ccccc3C2=O)c1	84.4	x	x
CSCCC(NC(=O)c1ccccc1Br)C(=O)N1CCN(C(C)=O)CC1 (configuration not stated)	48.1	x	x
CCN(C(=O)Cn1c(=O)n2nc(CCn3nc(C)cc3C)nc2c2ccccc21)c1cccc(C)c1	-290.9*	9.0	15.6
Cc1nc(Nc2cnc(/C=C/c3cc(C(=O)Nc4cccc(C(F)(F)F)c4)ccc3C)cn2)cc(N2CCNCC2)n1	74.7	x	x
CC1(OC(=O)C2CCCC2)C(=O)C=C2C=C(c3ccsc3)N(CCCCO)C=C2C1=O (configuration not stated)	54.2	x	x
CCN(Cc1ccccc1)S(=O)(=O)c1ccc(C(=O)N(CCCN(C)C)c2nc3cc4c(cc3s2)OCCO4)cc1	41.3	x	x
CNC[C@H](Cc1ccccc1)NC[C@@H](Cc1cccc2ccccc12)NCCc1ccc(C)cc1	48.2	x	x
O=C(CCC1N=C2c3ccccc3N=C(SCc3ccc(Cl)cc3)N2C1=O)NCc1ccco1 (configuration not stated)	40.8	x	x
COc1cc(/C=N/NC(=O)c2ccncc2)ccc1O	8.8	x	x
COCCNC(=O)CN(c1cccc(OC)c1)S(=O)(=O)c1ccc(C)cc1	57.1	x	x
CC(C)C[C@@H](C(=O)NC1CCN(Cc2ccccc2)CC1)N1C(=O)N2CCc3c([nH]c4ccccc34)[C@@]2(C)C1=O	44.6	x	x
N#C/C(=C/c1ccc(N2CCOCC2)o1)c1ccc(Br)cc1	-108.8*	-1.8	19.0
SMILES	Apaf-1 act	Rh110 act interf	Apaf-1 act conf2
C#CCOCCOCCOCCNc1nc(N2CCN(C(=O)CCCCCCCCCCNC(=O)[C@H](CO)n3cc(CCCSC)nn3)CC2)nc(N2CCN(C(=O)CCCCCCCCCCNC(=O)[C@H](CCCN=C(N)N)n3cc(C[C@@H](C)CC)nn3)CC2)n1	45.1	x	x
COCCN(C(=O)CSc1nc(N)cc(=O)[nH]1)c1c(N)n(Cc2ccccc2)c(=O)[nH]c1=O	45.3	x	x
N/C(=N\OC(=O)c1ccc(Cl)c([N+](=O)[O-])c1)c1ccccc1	-57.3*	7.3	13.9
CCc1ccc(NC(=S)Nc2cccc3cnccc23)cc1	88.6	x	x
N#Cc1c(/N=C/c2ccco2)sc2c1CCCCC2	-169.2*	1.5	22.0
COCCn1c(N)c(C#N)c2nc3ccccc3nc21	51.7	x	x
O=C(Cc1cc(=O)[nH][nH]1)N/N=C/c1ccccc1Cl	77.2	x	x
CCOC(=O)c1nn(-c2ccccc2)c(=O)cc1OCC(=O)Nc1cc(C)ccc1OC	-57.0*	4.5	-33.7
CC[C@]12c3[nH]c4ccc(Cl)cc4c3CCN1C(=O)[C@@H](CC(=O)NCC13CC4CC(CC(C4)C1)C3)C[C@@H]2C(=O)N1CCN(C(=O)c2ccco2)CC1	43.7	x	x
Cc1nn(CCc2nn[nH]n2)c2nc(-c3ccc(C4CCCCC4)cc3)cc(C(F)(F)F)c12	59.7	x	x
Cc1ccc(C)c2[nH]c(=O)c(C(c3nnnn3Cc3ccccc3)N3CCc4ccccc4C3)cc12 (configuration not stated)	67.3	x	x
CCN1/C(=C/C=C/C=C/c2sc3ccccc3[n+]2CC)Sc2ccccc21	79.8	x	x
Cc1ccc(C(=O)N/C(=C\c2ccc(-c3ccccc3[N+](=O)[O-])o2)C(=O)NCCCN2CCOCC2)cc1	65.2	x	x
COc1ccc(NS(=O)(=O)c2cc(C(=O)N3CCC3)ccc2C)cc1	47.5	x	x
O=C(NCc1nc2ccccc2[nH]1)C1=C[C@H](c2ccccc2)C[C@H](OCc2ccc(CO)cc2)O1	-127.3*	4.9	26.9

Screening data as filed in PubChem.
